Results published in ChEMBL document CHEMBL2331340, “Novel antitumor indolizino[6,7-b]indoles with multiple modes of action: DNA cross-linking and topoisomerase I and II inhibition” (J Med Chem, 2013).
Values belong to the compound of their own block, whether it stands above or below them. Activity calls are given as the source filed them. No cut-off for these calls is given here.

Experiments:
[1] = tested on: CCRF-CEM; assay: Cytotoxicity against human CCRF-CEM cells after 72 hrs by XTT assay; type: functional, cell-based
Summary of the method: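 CCRF-CEM T-ALL cells incubated with compound for 72 h. XTT with phenazine methosulfate then added for 6 h at 37 °C, absorbance read at 450 and 630 nm. IC50 from six or seven concentrations by median-effect analysis; mean ± STDEV, n = 3.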

[2] = tested on: PC-3; assay: Cytotoxicity against human PC3 cells after 72 hrs by Alamar blue assay; type: functional, cell-based; settings: PC-3, 72 h
Summary of the method: (§1)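 Cells exposed to compound for 72 h, then Alamar blue added with a further 10−12 h at 37 °C and a spectrophotometric read. IC50 from six or seven concentrations by median-effect analysis; mean ± STDEV, n = 3. CL141T is a line derived from a patient lung tumor passaged as a SCID mouse xenograft.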

[3] = tested on: HCT-116; assay: Cytotoxicity against human HCT116 cells after 72 hrs by Alamar blue assay; type: functional, cell-based; settings: HCT-116, 72 h; summary of the method: as §1
[4] = Cytotoxicity against human CL141T cells after 72 hrs by Alamar blue assay; type: functional, cell-based; summary of the method: as §1
[5] = Cytotoxicity against human OECM1 cells after 72 hrs by Alamar blue assay; type: functional, cell-based; settings: OECM1, 72 h; summary of the method: as §1
[6] = Cytotoxicity against human MES-SA cells after 72 hrs by Presto Blue assay; type: functional, cell-based
Summary of the method: (§2)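 MES-SA and doxorubicin-resistant MES-SA/dx5 cells exposed for 72 h, then PrestoBlue added for 3 h at 37 °C, absorbance read at 570 and 600 nm. IC50 by median-effect analysis of six or seven concentrations; mean ± STDEV of three to six independent experiments.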

[7] = Cytotoxicity against human MES-SA/Dx5 cells after 72 hrs by Presto Blue assay; type: functional, cell-based; settings: MES-SA/Dx5, 72 h; summary of the method: as §2
[8] = Cytotoxicity against human KB-VIN10 cells after 72 hrs by Alamar blue assay; settings: KB-VIN10, 72 h
[9] = tested on: MES-SA; assay: Resistance factor, ratio of IC50 for human MES-SA/Dx5 cells to IC50 for human MES-SA cells; type: functional
[10] = tested on: A549; assay: Cytotoxicity against human A549 cells after 72 hrs by Alamar blue assay; type: functional, cell-based; settings: A549, 72 h; summary of the method: as §1
[11] = tested on: HT-29; assay: Cytotoxicity against human HT-29 cells after 72 hrs by Alamar blue assay; type: functional, cell-based; settings: HT-29, 72 h; summary of the method: as §1
[12] = Resistance factor, ratio of IC50 for human KB-VIN10 cells to IC50 for human KB cells; type: functional
[13] = tested on: KB; assay: Cytotoxicity against human KB cells after 72 hrs by Alamar blue assay
[14] = Cytotoxicity against human HEL299 cells; type: cell-based; settings: HEL 299
[15] = Cytotoxicity against human H460 cells after 72 hrs by Alamar blue assay; type: functional, cell-based; settings: NCI-H460, 72 h; summary of the method: as §1
[16] = tested on: MX1; assay: Cytotoxicity against human MX1 cells after 72 hrs by SRB assay; type: functional, cell-based; settings: MX1, 72 h
[17] = tested on: Escherichia coli; assay: Induction of Escherichia coli pEGFP-N1 DNA interstrand cross-linking at 1 to 10 uM after 2 hrs by alkaline agarose gel shift assay
Summary of the method: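 Plasmid pEGFP-N1 DNA (1500 ng) incubated with compound at 1, 5 and 10 μM in 3 mM NaCl/1 mM sodium phosphate pH 7.4/1 mM EDTA, 2 h at 37 °C. DNA then BamHI-linearized, EtOH-precipitated, denatured in 0.5 N NaOH/10 mM EDTA, run on 0.8% alkaline agarose at 4 °C (18 V, 22 h), stained with ethidium bromide.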

Compound: Cn1c2c(c3ccccc31)Cc1c(CO)c(CO)c(-c3ccccc3)n1C2
IC50 [1]: 1.17 µM

Compound: CCNC(=O)OCc1c(COC(=O)NCC)c(-c2ccc(OC)cc2)n2c1Cc1c(n(C)c3ccccc13)C2
IC50 [2]: 8.3 µM
IC50 [3]: 7.1 µM
IC50 [4]: 8.13 µM
IC50 [5]: 6.15 µM
IC50 [1]: 0.1 µM

Compound: CCc1c(CO)c(CO)c2n1Cc1c(c3ccccc3n1C)C2
IC50 [6]: 0.77 µM
IC50 [7]: 0.47 µM
IC50 [2]: 3.32 µM
IC50 [8]: 1.56 µM
Ratio IC50 [9]: 0.61
IC50 [4]: 1.32 µM
IC50 [10]: 3.15 µM
IC50 [11]: 8.56 µM
IC50 [5]: 2.11 µM
IC50 [1]: 0.2 µM
Ratio IC50 [12]: 0.79
IC50 [13]: 1.97 µM
IC50 [14]: 4.24 µM

Compound: COc1cc(-c2c(COC(=O)NC(C)C)c(COC(=O)NC(C)C)c3n2Cc2c(c4ccccc4n2C)C3)cc(OC)c1OC
IC50 [1]: 0.95 µM

Compound: CCNC(=O)OCc1c(COC(=O)NCC)c(-c2ccc(OC)c(OC)c2)n2c1Cc1c(n(C)c3ccccc13)C2
IC50 [2]: 8.03 µM
IC50 [4]: 11.2 µM
IC50 [5]: 5.29 µM
IC50 [1]: 0.3 µM

Compound: COc1ccc(-c2c(CO)c(CO)c3n2Cc2c(c4ccccc4n2C)C3)cc1
IC50 [1]: 1.3 µM

Compound: COc1cc(-c2c(CO)c(CO)c3n2Cc2c(c4ccccc4n2C)C3)cc(OC)c1OC
IC50 [1]: 4.45 µM

Compound: CCNC(=O)OCc1c(COC(=O)NCC)c(-c2ccccc2)n2c1Cc1c(n(C)c3ccccc13)C2
IC50 [2]: 9.13 µM
IC50 [4]: 10.5 µM
IC50 [5]: 5.19 µM
IC50 [1]: 0.23 µM

Compound: COc1cccc2c1C(=O)c1c(O)c3c(c(O)c1C2=O)C[C@@](O)(C(=O)CO)C[C@@H]3O[C@H]1C[C@H](N)[C@H](O)[C@H](C)O1 [DOXORUBICIN]
IC50 [6]: 0.038 µM
IC50 [7]: 2.3 µM
Ratio IC50 [9]: 60.52

Compound: CCNC(=O)OCc1c(COC(=O)NCC)c2n(c1C)Cc1c(c3ccccc3n1Cc1ccccc1)C2
IC50 [2]: 5.05 µM
IC50 [3]: 3.84 µM
IC50 [15]: 8.31 µM
IC50 [5]: 5.42 µM
IC50 [1]: 0.14 µM

Compound: CC(C)NC(=O)OCc1c(COC(=O)NC(C)C)c(-c2ccc(F)c(F)c2)n2c1Cc1c(n(C)c3ccccc13)C2
IC50 [2]: 34.2 µM
IC50 [4]: 18.3 µM
IC50 [5]: 15.2 µM
IC50 [1]: 0.44 µM

Compound: CCNC(=O)OCc1c(COC(=O)NCC)c(-c2ccc(Cl)cc2)n2c1Cc1c(n(C)c3ccccc13)C2
IC50 [2]: 4.95 µM
IC50 [3]: 1.17 µM
IC50 [4]: 7.88 µM
IC50 [16]: 1.83 µM
IC50 [5]: 9.01 µM
IC50 [1]: 0.35 µM

Compound: Cc1c(COC(=O)NC(C)C)c(COC(=O)NC(C)C)c2n1Cc1c(c3ccccc3n1Cc1ccccc1)C2
IC50 [2]: 4.18 µM
IC50 [3]: 3.92 µM
IC50 [15]: 7.26 µM
IC50 [4]: 4.66 µM
IC50 [5]: 4.2 µM
IC50 [1]: 0.1 µM

Compound: CCn1c2c(c3ccccc31)Cc1c(COC(=O)NC(C)C)c(COC(=O)NC(C)C)c(C)n1C2
IC50 [2]: 3.28 µM
IC50 [3]: 2.2 µM
IC50 [4]: 1.88 µM
IC50 [10]: 2.64 µM
IC50 [11]: 6.36 µM
IC50 [5]: 2.27 µM
IC50 [1]: 0.14 µM

Compound: Cc1c(CO)c(CO)c2n1Cc1c(c3ccccc3n1Cc1ccccc1)C2
IC50 [2]: 4.52 µM
IC50 [4]: 2.76 µM
IC50 [5]: 4.17 µM
IC50 [1]: 0.29 µM

Compound: CCNC(=O)OCc1c(COC(=O)NCC)c(-c2ccc(F)c(F)c2)n2c1Cc1c(n(C)c3ccccc13)C2
IC50 [2]: 6.76 µM
IC50 [15]: 18.9 µM
IC50 [4]: 9.61 µM
IC50 [5]: 14.4 µM
IC50 [1]: 0.13 µM

Compound: Cc1c(COC(=O)NC(C)C)c(COC(=O)NC(C)C)c2n1Cc1c(c3ccccc3n1C)C2
IC50 [2]: 3.03 µM
IC50 [3]: 1.26 µM
IC50 [4]: 2.43 µM
IC50 [16]: 0.25 µM
IC50 [10]: 3.81 µM
IC50 [11]: 10.8 µM
IC50 [5]: 1.45 µM
IC50 [1]: 0.03 µM

Compound: COc1ccc(-c2c(COC(=O)NC(C)C)c(COC(=O)NC(C)C)c3n2Cc2c(c4ccccc4n2C)C3)cc1
IC50 [2]: 6.84 µM
IC50 [3]: 5.93 µM
IC50 [15]: 9.52 µM
IC50 [4]: 4 µM
IC50 [5]: 4.17 µM
IC50 [1]: 0.12 µM

Compound: Cn1c2c(c3ccccc31)Cc1c(CO)c(CO)c(-c3ccc(Cl)cc3)n1C2
IC50 [2]: 12.9 µM
IC50 [3]: 17.5 µM
IC50 [4]: 23.8 µM
IC50 [16]: 11.3 µM
IC50 [5]: 17.2 µM
IC50 [1]: 4.58 µM

Compound: Cn1c2c(c3ccccc31)Cc1c(CO)c(CO)c(-c3ccc(F)cc3)n1C2
IC50 [1]: 1.46 µM

Compound: CCc1c(COC(=O)NC(C)C)c(COC(=O)NC(C)C)c2n1Cc1c(c3ccccc3n1C)C2
IC50 [2]: 2.1 µM
IC50 [3]: 2.22 µM
IC50 [4]: 2.66 µM
IC50 [5]: 2.02 µM
IC50 [1]: 0.16 µM

Compound: Cn1c2c(c3ccccc31)Cc1c(CO)c(CO)c(-c3ccc(F)c(Cl)c3)n1C2
IC50 [1]: 14.4 µM

Compound: CCNC(=O)OCc1c(COC(=O)NCC)c(-c2ccc(F)c(Cl)c2)n2c1Cc1c(n(C)c3ccccc13)C2
IC50 [1]: 1.8 µM

Compound: COc1ccc(-c2c(COC(=O)NC(C)C)c(COC(=O)NC(C)C)c3n2Cc2c(c4ccccc4n2C)C3)cc1OC
IC50 [1]: 0.3 µM

Compound: CCNC(=O)OCc1c(COC(=O)NCC)c(-c2ccc(F)cc2)n2c1Cc1c(n(C)c3ccccc13)C2
IC50 [2]: 14.6 µM
IC50 [4]: 12.4 µM
IC50 [5]: 8.6 µM
IC50 [1]: 0.39 µM

Compound: COc1ccc(-c2c(CO)c(CO)c3n2Cc2c(c4ccccc4n2C)C3)cc1OC
IC50 [2]: 37.9 µM
IC50 [4]: 33.1 µM
IC50 [5]: 37.2 µM
IC50 [1]: 0.96 µM

Compound: CC[C@]1(O)C[C@H]2CN(CCc3c([nH]c4ccccc34)[C@@](C(=O)OC)(c3cc4c(cc3OC)N(C=O)[C@H]3[C@@](O)(C(=O)OC)[C@H](OC(C)=O)[C@]5(CC)C=CCN6CC[C@]43[C@@H]65)C2)C1 [VINCRISTINE]
IC50 [8]: 0.303 µM
Ratio IC50 [12]: 143.7
IC50 [13]: 0.00211 µM

Activity [17]: Active
Compound: CCNC(=O)OCc1c(COC(=O)NCC)c2n(c1C)Cc1c(c3ccccc3n1CC)C2
IC50 [2]: 4.61 µM
IC50 [3]: 3.22 µM
IC50 [15]: 5.14 µM
IC50 [4]: 1.4 µM
IC50 [5]: 4.9 µM
IC50 [1]: 0.14 µM

Compound: CC(C)NC(=O)OCc1c(COC(=O)NC(C)C)c(-c2ccccc2)n2c1Cc1c(n(C)c3ccccc13)C2
IC50 [2]: 7.84 µM
IC50 [15]: 4.72 µM
IC50 [4]: 9.6 µM
IC50 [5]: 4.87 µM
IC50 [1]: 0.13 µM

Compound: Cn1c2c(c3ccccc31)Cc1c(CO)c(CO)c(-c3ccc(F)c(F)c3)n1C2
IC50 [1]: 7.94 µM

Compound: CCNC(=O)OCc1c(COC(=O)NCC)c2n(c1CC)Cc1c(c3ccccc3n1C)C2
IC50 [2]: 5 µM
IC50 [3]: 1.8 µM
IC50 [4]: 2.85 µM
IC50 [5]: 3.9 µM
IC50 [1]: 0.16 µM

Compound: CC(C)NC(=O)OCc1c(COC(=O)NC(C)C)c(-c2ccc(Cl)cc2)n2c1Cc1c(n(C)c3ccccc13)C2
IC50 [2]: 13.1 µM
IC50 [3]: 9.28 µM
IC50 [4]: 14 µM
IC50 [16]: 12.4 µM
IC50 [5]: 12.7 µM
IC50 [1]: 0.44 µM

Compound: CC(C)NC(=O)OCc1c(COC(=O)NC(C)C)c(-c2ccc(F)c(Cl)c2)n2c1Cc1c(n(C)c3ccccc13)C2
IC50 [1]: 1.91 µM

Compound: CCNC(=O)OCc1c(COC(=O)NCC)c(-c2cc(OC)c(OC)c(OC)c2)n2c1Cc1c(n(C)c3ccccc13)C2
IC50 [1]: 0.62 µM
